Screens as filed in PubChem BioAssay.
A1 apoptosis 2 – A1 inhibition read as caspase activation | MEF A1-2A-BIM cells, caspase-Glo luminescence, 3 h; percent of clofoctol response, DMSO zero | caspase activation, % (no concentration beside the values) | 24,000 tested, under 10 active; in the data active = caspase activation above about 5.9%
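System: mouse embryonic fibroblasts co-expressing A1 and BIM (A1-2A-BIM), primed for A1 dependence; amount: 2500 cells/well; doses: 50 nL pinned compound; schedule: cells settled overnight, compound exposure 3 h at 37 °C, 5% CO2; detection: Caspase-Glo 3/7 luminescence, 1 h at room temperature; read-out: Caspase-3/7 activation, seen as rise in luminescence signal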
INS-1E ATP HTS – rescue of cytokine-induced death in INS-1E beta cells | INS-1E cytokine-induced death, ATP luminescence, 48 h; normalised: neutral wells 0, positive control 100 | protection from cytokine-induced ATP loss, % at 10 µM | actives 0.1% (n = 20,000) | AID 488910;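 active = mean replicate protection from cytokine-induced ATP loss at least 50% and at least 75% of replicates each reaching 50%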
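Assay system: INS-1E rat cells / Quantity: 8000 cells per well / Medium: RPMI without phenol red, 5% FBS / Probe or stimulus: three-cytokine cocktail (IFN-γ, TNF-α, IL-1β) / Dosing: one compound concentration, pin transfer / Timing: 48 h co-treatment, 10 min post-lysis read / Technique: CellTiter-Glo luminescence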
T cruzi intra – intracellular Trypanosoma cruzi inhibition; intracellular Trypanosoma cruzi in host cells, plate reader; activity score (inhibition), % at 5.01 µM; actives 4.9% (n = 22,000); AID 651903; in the data active = activity score above about 55%;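 note: parasites and compound incubated about four days before reading; 0% = median of neutral control wells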
* = called active by the depositor; ? = inconclusive; nt = no result shown. Only a selection was taken, and hits are over-represented in it overall.

SMILES	A1 apoptosis 2	INS-1E ATP HTS	T cruzi intra
COc1ccc(NC(=O)Nc2cccc3c2O[C@H](CN(C)S(=O)(=O)c2ccc(OC)cc2)[C@@H](C)CN([C@H](C)CO)C3=O)cc1	0	2	-11
C[C@@H]1CN([C@H](C)CO)C(=O)Cc2cc(NC(=O)Cc3cn(C)c4ccccc34)ccc2O[C@@H]1CN(C)C(=O)Nc1ccc2c(c1)OCO2	nt	2	-8
C[C@@H]1CN([C@@H](C)CO)C(=O)c2cc(NC(=O)Nc3cccc4ccccc34)ccc2O[C@@H]1CN(C)Cc1ccc(Cl)c(Cl)c1	nt	nt	52
COc1ccc(S(=O)(=O)Nc2ccc3c(c2)CC(=O)N([C@@H](C)CO)C[C@H](C)[C@H](CN(C)Cc2ccc(Cl)c(Cl)c2)O3)cc1	nt	-21	73*
COc1ccc(S(=O)(=O)N(C)C[C@H]2Oc3c(NC(=O)c4nc5ccccc5s4)cccc3C(=O)N([C@@H](C)CO)C[C@@H]2C)cc1	nt	-11	63*
C[C@H](CO)N1C[C@H](C)[C@@H](CN(C)Cc2ccc(-c3ccccc3)cc2)Oc2ccc(NS(=O)(=O)c3cccs3)cc2CC1=O	0	nt	nt
C[C@H](CO)N1C[C@H](C)[C@H](CN(C)Cc2ccc(Oc3ccccc3)cc2)Oc2ccc(N(C)C)cc2CC1=O	nt	-16	34
C[C@H](CO)N1C[C@H](C)[C@H](CN(C)Cc2ccc(C(=O)Nc3ccccc3N)cc2)Oc2ccc(NS(=O)(=O)c3cccs3)cc2C1=O	nt	11	65*
C[C@H](CO)N1C[C@H](C)[C@H](CN(C)Cc2ccc(F)cc2)Oc2ncc(-c3cccc(C(F)(F)F)c3)cc2C1=O	nt	nt	62*
C[C@@H]1CN([C@H](C)CO)C(=O)c2cccc(NC(=O)C3CCOCC3)c2O[C@H]1CN(C)S(C)(=O)=O	0	2	-24
C[C@H](CO)N1C[C@H](C)[C@H](CN(C)CC2CCCCC2)OCCCC[C@H](C)Oc2ccc(NC(=O)c3ccccc3)cc2C1=O	-1	nt	nt
C[C@@H]1CCCCO[C@@H](CN(C)Cc2ccncc2)[C@@H](C)CN([C@H](C)CO)C(=O)c2cc(NC(=O)Nc3ccc4c(c3)OCO4)ccc2O1	nt	9	-39
C[C@H](CO)N1C[C@H](C)[C@H](CN(C)C(=O)Nc2ccccc2)Oc2ccc(NS(=O)(=O)c3cccs3)cc2CC1=O	nt	5	-16
Cc1noc(C)c1S(=O)(=O)Nc1cccc2c1O[C@H](CN(C)S(=O)(=O)c1ccccc1)[C@H](C)CN([C@H](C)CO)C2=O	nt	9	65*
C[C@@H]1CN([C@H](C)CO)C(=O)c2cccc(NC(=O)Nc3ccc(C(F)(F)F)cc3)c2O[C@@H]1CN(C)Cc1ccc2c(c1)OCO2	1	-27	?
C[C@@H]1CN([C@H](C)CO)C(=O)CCCn2nncc2CO[C@@H]1CN(C)S(=O)(=O)c1ccc(Oc2ccccc2)cc1	1	-2	26
C[C@@H]1CN([C@H](C)CO)C(=O)Cc2cc(NC(=O)Nc3cccc4ccccc34)ccc2O[C@H]1CN(C)Cc1ccc(C(F)(F)F)cc1	0	-54	59*
C[C@@H]1CN([C@H](C)CO)C(=O)c2cccc(NC(=O)c3ccc(-c4nccs4)cc3)c2O[C@H]1CN(C)Cc1ccncc1	1	0	17
C[C@@H]1CCCCO[C@@H](CN(C)Cc2ccc(C(F)(F)F)cc2)[C@@H](C)CN([C@H](C)CO)C(=O)c2cc(NC(=O)Cc3ccccc3)ccc2O1	nt	-15	63*
COc1ccc(S(=O)(=O)Nc2cccc3c2O[C@H](CN(C)C)[C@@H](C)CN([C@H](C)CO)C3=O)cc1	2	10	-24
COc1ccc(S(=O)(=O)N(C)C[C@H]2Oc3ccc(NC(=O)Nc4cccc5ccccc45)cc3C(=O)N([C@@H](C)CO)C[C@@H]2C)cc1	nt	1	3
C[C@@H]1CN([C@@H](C)CO)C(=O)c2cccc(NS(=O)(=O)c3ccc(F)cc3)c2O[C@H]1CN(C)C(=O)Nc1ccc(F)cc1	nt	8	-13
O=C(O)CCCCCCC(=O)N/N=C/c1ccc(CO)o1	1	2	-13
C[C@@H]1CN([C@@H](C)CO)C(=O)c2cccc(NC(=O)Nc3ccc(C(F)(F)F)cc3)c2O[C@H]1CN(C)Cc1ccc(Oc2ccccc2)cc1	-1	-55	52
